Results on one compound are retold here after ChEMBL document CHEMBL4138248, “Discovery of naphtho[1,2-d]oxazole derivatives as potential anti-HCV agents through inducing heme oxygenase-1 expression” (Eur J Med Chem, 2018).

Calls of active or inactive are those of the source. The rule behind the calls is not given here.

Data set [1] is described as follows: Selectivity index, ratio of CC50 for human Ava5 cells to IC50 for HCV. The data set is classed as toxicity. Particulars: read-out: Ratio CC50/IC50. In short, it runs like this: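 SI = CC50/IC50. CC50 comes from 72 h XTT in […] Ava5 cells. IC50 is the concentration giving 50% inhibition of HCV, measured by RT-qPCR after 3 days in Ava5 cells.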
For data set [2], the target named is T1, Heme oxygenase 1 (Homo sapiens) (UniProt P09601).
T1 sequence (whole entry): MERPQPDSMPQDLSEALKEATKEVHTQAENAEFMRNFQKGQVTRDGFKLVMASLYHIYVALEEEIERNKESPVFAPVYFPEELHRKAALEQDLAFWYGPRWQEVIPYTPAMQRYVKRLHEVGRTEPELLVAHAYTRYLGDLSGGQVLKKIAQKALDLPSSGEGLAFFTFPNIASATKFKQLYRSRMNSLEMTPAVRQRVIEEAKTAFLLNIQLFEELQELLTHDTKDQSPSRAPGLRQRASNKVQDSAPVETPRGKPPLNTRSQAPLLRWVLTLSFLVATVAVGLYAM
In words: Induction of HO-1-mediated reduction on HCV NS3/4A protease activity in human Huh-7 cells transfected with pEG(DE4AB)SEAP/pNS3/4A after 3 days. The data set is classed as cell-based. In short, it runs like this: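 Huh-7 cells were co-transfected with the pEG(DE4AB)SEAP reporter and the NS3/4A expression plasmid pNS3/4A, then treated for 3 days. Secreted SEAP activity reports protease activity and is expressed as fold of untreated control (set to 1). Mean ± SD, n=3.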

Data set [3] has as its system Hepatitis C virus. In words: Potency index, ratio of ribavirin IC50 to test compound IC50 for HCV. The data set is classed as functional, Hepacivirus hominis.
Data set [4] deals with Hepatitis C virus. The experiment in a line: Antiviral activity against HCV JFH-1 infected in human Huh7.5 cells assessed as inhibition of viral RNA replication after 3 days by RT-qPCR method. It is filed as functional, organism-based. The note with it: Hepacivirus hominis. In general terms: Real-time PCR tracks product formation cycle by cycle.
Data set [5] deals with Hepatitis C virus. The experiment in a line: Antiviral activity against HCV infected in human Ava5 cells assessed as inhibition of viral RNA replication after 3 days by RT-qPCR method. It is filed as functional, organism-based, Hepacivirus hominis. Particulars: Ava5, 72 h. In short, it runs like this:
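Ava5 cells (Huh-7 hepatoma cells carrying an HCV replicon, grown in DMEM/10% FBS with 1 mg·mL⁻¹ G418) were treated for 3 days with a range of concentrations. HCV RNA was measured by RT-qPCR and normalized to cellular gapdh mRNA. Values are mean ± SD of three independent experiments, each in triplicate.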

The species entered for data set [6] is Homo sapiens. In words: Effect on Nrf2 protein expression in human Ava5 cells at 0.5 to 1 uM after 3 days by Western blot method. The data set is classed as functional, cell-based. In short, it runs like this:
(§1)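 Ava5 cells were treated for 3 days at the indicated concentrations. Whole-cell lysates were immunoblotted with anti-Nrf2, anti-Keap-1, anti-bach1 and anti-GAPDH.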
In general terms: A western blot detects proteins with antibodies after separation by electrophoresis.

Data set [7] has as its target T1, Heme oxygenase 1 (Homo sapiens). In words: Induction of HO-1-mediated IFN-alpha-2 mRNA expression in human Ava5 cells after 3 days by RT-qPCR method. The data set is classed as cell-based. In short, it runs like this:
(§2)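 Ava5 cells were treated for 3 days at the indicated concentrations. Target mRNAs were measured by RT-qPCR with specific primers and normalized to endogenous gapdh. Results are relative to DMSO-treated cells.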

The test system of data set [8] is Hepatitis C virus. The experiment in a line: Antiviral activity against HCV infected in human Ava5 cells assessed as inhibition of NS5B protein synthesis at 1 uM after 3 days in presence of HO-1 inhibitor SnPP by Western blot method. It is filed as functional, organism-based. Particulars: Hepacivirus hominis. In short, it runs like this:
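Ava5 cells were co-incubated for 3 days with test compound at 1 μM plus the HO-1 inhibitor SnPP (tin protoporphyrin IX) at 0–5 μM. Lysates went to western blot for NS5B and GAPDH. RNA went to RT-qPCR normalized to gapdh mRNA. Mean ± SD of three independent experiments.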

Data set [9] has as its target T1, Heme oxygenase 1 (Homo sapiens). In words: Induction of HO-1-mediated PKR mRNA expression in human Ava5 cells after 3 days by RT-qPCR method. It is filed as cell-based. In short, it runs like this: as §2
Data set [10] has the same target. The experiment in a line: Induction of HO-1-mediated IFN-alpha-5 mRNA expression in human Ava5 cells after 3 days by RT-qPCR method. It is filed as cell-based. In short, it runs like this: as §2
Data set [11] shares this target. The experiment in a line: Induction of HO-1-mediated ISRE promoter activity in human Ava5 cells transfected with pISRE-Luc after 3 days. The data set is classed as cell-based. In short, it runs like this:
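Ava5 cells carrying pISRE-Luc (ISRE-driven firefly luciferase) were treated for 3 days at increasing concentrations. Luciferase activity was read in cell lysates, normalized to co-transfected pCMV-SEAP.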

In data set [12] the test system is Hepatitis C virus. The experiment in a line: Antiviral activity against HCV infected in human Ava5 cells assessed as inhibition of viral RNA replication at 20 uM after 3 days by RT-qPCR method relative to control. The data set is classed as functional, Hepacivirus hominis. The note with it: Ava5, 72 h. In short, it runs like this:
(§3)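 Ava5 replicon cells were exposed to 5 or 20 μM for 3 days, starting from 10 mM DMSO stocks diluted in medium. HCV RNA was quantified by RT-qPCR against gapdh and expressed as % inhibition relative to untreated control. Ribavirin was the reference drug. Mean ± SD of three independent experiments.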

The species entered for data set [13] is Homo sapiens. In words: Downregulation of bach-1 protein expression in human Ava5 cells after 3 days by Western blot method. The data set is classed as functional, cell-based. In short, it runs like this:
as §1

The species entered for data set [14] is Homo sapiens. In words: Effect on Keap-1 protein expression in human Ava5 cells at 0.5 to 1 uM after 3 days by Western blot method. The data set is classed as functional, cell-based. In short, it runs like this:
as §1

For data set [15], the system named is Hepatitis C virus. The experiment in a line: Antiviral activity against HCV infected in human Ava5 cells assessed as inhibition of viral RNA replication at 5 uM after 3 days by RT-qPCR method relative to control. The data set is classed as functional, Hepacivirus hominis. The note with it: Ava5, 72 h. In short, it runs like this: as §3
Data set [16] deals with Hepatitis C virus. The experiment in a line: Antiviral activity against HCV infected in human Ava5 cells assessed as inhibition of NS5B protein synthesis after 3 days by Western blot method. It is filed as functional, organism-based. Particulars: Hepacivirus hominis. In short, it runs like this:
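Ava5 cells, seeded at 5×10^4 per well and grown overnight, were treated for 3 days. Lysates were made in RIPA buffer and 10 µg protein was run on 10% SDS-PAGE. Blots were probed with anti-NS5B, with GAPDH as loading control.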

Data set [17] in a line: Cytotoxicity against human Ava5 cells assessed as decrease in cell viability after 72 hrs by XTT assay. The data set is classed as cell-based. In short, it runs like this:
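XTT assay on […] Ava5 cells at 5×10^3 per well with serial dilutions for 72 h at 37 °C in 5% CO₂. CC50 is the concentration giving 50% growth inhibition.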
A general note: Tetrazolium dyes change colour on reduction, which living cells bring about.

`COc1ccc(Nc2cc3oc(-c4ccco4)nc3c3ccccc23)cc1`: in data set [1], the selectivity ratio was 229. The Activity entry (in data set [2]; in [7]; in [9]; in data set [10]; in [11]; in the data set filed under Homo sapiens [13]) was “Dose-dependent effect” throughout. Besides, in the data set with Hepatitis C virus [3], the “Ratio IC50” value is on record as 21. Further, the inhibition result in the data set with Hepatitis C virus [4] and in the data set on Hepatitis C virus [16] was “Dose-dependent effect” each time. Also, in the data set on Hepatitis C virus [5], the IC50 (usually the concentration needed to halve the response being measured) turned out to be 0.63 µM. Besides, the result in the data set listed under Homo sapiens [6] and in the data set filed under Homo sapiens [14] was inactive. The inhibition – broadly, the relative decrease from the control value, in per cent – in the data set with Hepatitis C virus [8] was “inactive”. In addition, the inhibition at 20 µM in the data set with Hepatitis C virus [12] was found to be 94.6%. For the same compound, in the data set on Hepatitis C virus [15], the inhibition at 5 µM turned out to be 92.1%. The CC50 – broadly, the concentration at which the toxic effect on the cells reaches its halfway point – at 72 h in data set [17] was 144 µM.
